In the library only some 2.6% were active in any assay of this set; here they are far more common.
ASAP1 inh = ASAP1 ArfGAP inhibition | 0.19% of 360,000 active | inhibition, % at 16.5 µM | Q9ULH1 | AID 624377 | ASAP1-stimulated ARF1 GTP hydrolysis, GDP FP detection; in the data active means inhibition above about 25%;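 further: 0% = vehicle with enzyme and substrate and 100% = no enzyme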
Target sequence (Q9ULH1 325-724 limits assumed): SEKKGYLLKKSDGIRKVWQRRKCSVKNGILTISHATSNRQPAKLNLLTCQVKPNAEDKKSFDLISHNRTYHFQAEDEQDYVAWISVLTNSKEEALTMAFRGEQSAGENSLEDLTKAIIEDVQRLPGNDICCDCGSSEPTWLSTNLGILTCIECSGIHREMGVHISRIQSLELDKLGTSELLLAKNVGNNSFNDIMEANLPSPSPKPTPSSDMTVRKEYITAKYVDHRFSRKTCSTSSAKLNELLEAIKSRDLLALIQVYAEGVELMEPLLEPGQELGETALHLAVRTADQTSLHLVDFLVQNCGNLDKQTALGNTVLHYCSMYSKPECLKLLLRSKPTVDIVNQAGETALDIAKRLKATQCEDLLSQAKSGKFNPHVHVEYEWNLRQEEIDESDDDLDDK
ARFGAP1 inh = rat ARFGAP1 inhibition. Q62848. inhibition, % at 16.5 µM. 0.26% of 360,000 active. AID 651572. Arfgap1-stimulated ARF1 GTP hydrolysis, GDP FP detection;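 active means inhibition above a per-plate limit, mean inhibition of low control wells plus 3 SD, cut at about 25% in these data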;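 further: 0% = DMSO wells with enzyme and 100% = wells lacking Arfgap1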
Target sequence (Q62848 1-136 limits assumed): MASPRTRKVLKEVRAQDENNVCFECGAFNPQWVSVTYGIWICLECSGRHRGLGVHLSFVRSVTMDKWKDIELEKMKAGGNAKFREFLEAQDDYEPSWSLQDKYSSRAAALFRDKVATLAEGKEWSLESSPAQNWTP
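Material: rat Arfgap1 catalytic domain, aa 1-136; also added: human ARF1(Δ1-17)-GTP substrate; compound dosing: one concentration, 16.5 µM, DMSO 1.26%; incubation: GTP hydrolysis reaction 2 h at 25 °C; measured by: Tracer-displacement fluorescence polarization with EDTA stop, 620/688 nm; evaluation: % inhibition from polarization; repeats: one replicate per compound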
SMARCA2 activ = SMARCA2 function activation, primary screen; MG213 cells, MMTV-luciferase reporter, dexamethasone, overnight; activation, % at 9.1 µM; 1% of 370,000 active; AID 652017; in the data active means activation above about 7.8%;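 further: 0% = vehicle wells and 100% = reference activator wells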
esBAF inh = inhibitors of esBAF chromatin remodeling in mouse ES cells; Bmi1-luciferase knock-in reporter, 24 h; 100% = twice the neutral-well signal; reporter increase, % at 12.5 µM; 2% of 350,000 active; in the data active means activation above about 40%; inconclusive means no clear call, values can overlap the other calls;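 further: 0% = median of the plate's neutral control wells and 100% = double that signal; a rise in the Bmi1 reporter signal indicates esBAF inhibition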
SMARCA2 act conf = confirmation of SMARCA2 (BRM) function activators; shares compounds with SMARCA2 activ; MG213 cells, MMTV-luciferase with dexamethasone, luminescence, overnight; MG213 cells expressing E1A, Rb sequestered; DMSO wells 0%, reference activator 100%; activation, % at 9.1 µM; 30% of 3,500 active; AID 652260;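 active means activation above its plate's cutoff, the mean activation of tested wells plus 3 SD, cut at about 7.9% in these data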
GAL4-VP16 Luc = GAL4-VP16 reporter activation counter-screen; shares compounds with SMARCA2 activ; HEK293 GAL4-VP16 pG5luc reporter, luciferase luminescence; scaled: DMSO wells 0%, SAHA wells 100%; activation, % at 9.1 µM; 41% of 3,500 active; AID 686939;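 active means activation above the solvent-only control well mean plus 3 SD, averaged across control plates, cut at about 5.2% in these data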
An asterisk follows results filed as active; ? = inconclusive; . = no result given.

SMILES	ASAP1 inh	ARFGAP1 inh	SMARCA2 activ	esBAF inh	SMARCA2 act conf	GAL4-VP16 Luc
Cc1ccnc(NC(=S)NC(=O)/C=C/c2ccco2)c1	9	3	8.0*	.	11*	8.9*
COc1ccc(CN(C)C[C@H]2OCCCC[C@@H](C)Oc3ccc(NC(=O)c4ccccc4)cc3C(=O)N([C@@H](C)CO)C[C@@H]2C)cc1	.	.	.	1	.	.
Nc1nc(-c2ccc(Cl)cc2)cs1	6	0	9.1*	.	7	1
O=C(Cc1cccs1)Nc1ccc(-c2nc3ccccc3[nH]2)cc1	3	14	8.8*	.	7	13*
CCCC(=O)Nc1ccc2c(c1)C(=O)N(C)C[C@H](OC)[C@@H](C)CN(Cc1ccncc1)[C@@H](C)CO2	.	.	.	-5	.	.
Cc1ccc(NC(=S)N/N=C2\CC3CC=CC23)c(C)c1 (stereo not drawn)	-9	6	-3	.	.	.
CCN(CC)c1ccc(C=N/C(C#N)=C(\N)C#N)cc1	-9	8	8.8*	39	3	7.5*
O=C(CNC1CCCCC1)Nc1cccc([N+](=O)[O-])c1	0	-4	-3	6	.	.
CN1C(=O)c2cc(NC(=O)C3CCCC3)ccc2OC[C@H]2O[C@H](CC(=O)Nc3ccccc3)CC[C@@H]21	.	.	.	-2	.	.
CO[C@@H]1CN(C)C(=O)c2cc(NS(=O)(=O)c3c(C)noc3C)ccc2OC[C@H](C)NC[C@@H]1C	.	.	.	1	.	.
COc1cccc(CNC(=O)C[C@@H]2CC[C@@H]3[C@@H](COc4ccc(NC(C)=O)cc4C(=O)N3C)O2)c1	.	.	.	5	.	.
O=C(Nc1ccccc1NC(=O)NC1CCCCC1)NC1CCCCC1	10	4	4	15	.	.
CC(C)=NNc1ncnc2nc[nH]c12	-6	-5	4	.	.	.
NS(=O)(=O)c1ccc(NC(=O)C2Cc3ccccc3CN2C(=O)c2ccco2)cc1 (stereo not drawn)	9	-10	-1	0	.	.
Fc1ccc(/C=N/Nc2nccnc2Cl)cc1	3	-7	9.5*	39	8.4*	7.8*
CC(=Nc1ccc(C)cc1C)c1sc2ccccc2c1O	6	-1	15*	.	2	11*
COc1ccc(OCc2cc(C(=O)N3C[C@@H](C)O[C@@H](C)C3)no2)c(Cl)c1	-5	-7	8.3*	42*	3	4
Cc1ccc(-c2nc3ccc(Cl)cn3c2Cc2ccccc2C(F)(F)F)cc1	8	0	1	2	.	.
COc1ccc(OC)c(S(=O)(=O)N2CCC(C(=O)Nc3cccc(C)c3C)CC2)c1	-24	-4	8.4*	9	-2	1
O=C(Nc1ccc(NC(=O)C2CC2)cn1)c1ccccc1	8	5	3	-27	.	.
Cc1ccc2nc(-c3cccc(Br)c3)c(Cc3ccccc3)n2c1	5	2	10*	34	2	5
COc1cc(/C=C2\CC/C(=C\c3cc(OC)c(O)c(OC)c3)C2=O)cc(OC)c1O	18	16	11*	.	34*	3
CCOC(=O)c1ccc(Nc2ncccc2[N+](=O)[O-])cc1	-1	4	8.3*	?	16*	6.2*
Cc1noc(C)c1S(=O)(=O)Nc1ccc2c(c1)CC(=O)N([C@@H](C)CO)C[C@@H](C)[C@@H](CN(C)S(=O)(=O)c1cn(C)cn1)O2	.	.	.	0	.	.
COC(=O)C[C@@H]1C[C@@H]2c3cc(N(C)C)ccc3O[C@@H]2[C@@H](CO)O1	.	.	.	2	.	.
SMILES	ASAP1 inh	ARFGAP1 inh	SMARCA2 activ	esBAF inh	SMARCA2 act conf	GAL4-VP16 Luc
O=S1(=O)C[C@H](N2CCN(CCO)CC2)[C@@H](COCc2ccccc2)N1	3	-4	8.1*	-2	-4	3
COc1ccc(OC)c2sc(N(CCN(C)C)C(=O)/C=C/c3cccs3)nc12	4	-12	15*	-56	17*	0
CC(=O)n1cc(/C=C2/N=C(c3ccccc3)OC2=O)c2ccccc21	-10	-6	8.2*	3	-1	1
Cc1cc(C(=O)O)cc(S(=O)(=O)Nc2c(C)nn(C)c2C)c1C	19	0	9.4*	0	-2	0
CCCC#Cc1cnc2c(c1)C(=O)N([C@@H](C)CO)C[C@@H](C)[C@@H](CN(C)S(=O)(=O)c1cn(C)cn1)O2	.	.	.	3	.	.
Cc1ccc(C(=O)Cn2cncn2)cc1	-4	-1	10*	-4	-2	0
Cc1cccc(NCc2nc3ccccc3n2Cc2ccccc2)c1	-2	4	0	20	.	.
COc1ccccc1N/N=C1\COC(C)(C)CC1=O	2	2	3	39	.	.
CCCNC(=O)[C@H]1N[C@H]2c3ccc(C4=CCCCC4)c(=O)n3C[C@H]2[C@@H]1CO	.	.	.	5	.	.
Cc1cccc([N+](=O)[O-])c1NC(=O)COC(=O)C1CCCO1 (stereo not drawn)	-14	-13	-3	-4	.	.
CCOc1ccc(NC(=O)C(=S)NC2CCCCC2)cc1	-1	-2	-1	.	.	.
O=Cc1ccc2noc(-c3ccc(Cl)cc3)c2c1	9	-17	17*	27	11*	3
CCN(C1CCCCC1)S(=O)(=O)c1ccc(-n2cnnn2)c(C)c1	6	12	9.3*	3	-4	2
N#Cc1cccc(-c2ccc([C@H]3[C@@H](CO)N4CCCCN(S(=O)(=O)c5ccccc5)C[C@H]34)cc2)c1	.	.	.	-1	.	.
O=C(NCC[C@@H]1CC[C@H](NC(=O)c2cnccn2)[C@@H](CO)O1)Nc1ccc(Cl)cc1	.	.	.	16	.	.
CCn1c(C)cc(C(=O)COC(=O)c2cccnc2SC)c1C	1	4	11*	53*	8.0*	8.5*
Cc1ccc(-c2ccnc(=S)[nH]2)cc1	-7	5	11*	-4	1	2
CCc1cccc(C)c1NC(=O)COC(=O)Cn1c(C)csc1=O	-1	2	0	.	.	.
CO[C@@H](CN(C)C(=O)c1cnccn1)[C@H](C)CN([C@@H](C)CO)S(=O)(=O)c1ccc(F)cc1	.	.	.	-1	.	.

High-throughput results: PubChem, several laboratories
